{"source": "ChEMBL document CHEMBL1139535", "about": "“Modification of the estrogenic properties of diphenols by the incorporation of ferrocene. Generation of antiproliferative effects in vitro” (J Med Chem, 2005)", "key": {"[1]": {"biological_target": "T1, Estrogen receptor (Homo sapiens) (UniProt P03372)", "T1 sequence (whole entry)": "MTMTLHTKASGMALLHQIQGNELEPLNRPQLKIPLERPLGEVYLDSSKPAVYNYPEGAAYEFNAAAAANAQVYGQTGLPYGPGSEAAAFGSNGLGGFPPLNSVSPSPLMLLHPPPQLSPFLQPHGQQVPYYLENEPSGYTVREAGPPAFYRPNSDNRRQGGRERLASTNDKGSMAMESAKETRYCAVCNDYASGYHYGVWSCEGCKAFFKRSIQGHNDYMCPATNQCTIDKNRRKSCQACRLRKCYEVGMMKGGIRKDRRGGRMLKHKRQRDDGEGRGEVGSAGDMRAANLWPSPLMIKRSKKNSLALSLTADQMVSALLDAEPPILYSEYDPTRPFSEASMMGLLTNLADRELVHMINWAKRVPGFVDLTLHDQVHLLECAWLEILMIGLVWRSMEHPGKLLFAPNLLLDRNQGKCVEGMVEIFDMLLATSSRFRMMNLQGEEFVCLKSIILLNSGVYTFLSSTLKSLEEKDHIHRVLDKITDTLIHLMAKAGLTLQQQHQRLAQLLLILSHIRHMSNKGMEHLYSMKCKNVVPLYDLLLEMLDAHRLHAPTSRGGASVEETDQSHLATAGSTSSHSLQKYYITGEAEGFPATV", "assay": "Relative binding affinity for estrogen receptor 1 (ER-alpha) of lamb uterine cytosol", "conditions": "Ovis aries; target entry is the homologue from another species", "in_short": "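Cytosol from frozen sheep (lamb) uteri in 0.05 M Tris-HCl, 0.25 M sucrose, 0.1% β-mercaptoethanol, pH 7.4. Incubated 3 h at 0°C with 2×10⁻⁹ M [6,7-3H]-estradiol and nine competitor concentrations. Bound and free separated by protamine sulfate precipitation. 50% displacement concentration from logit plot; RBA relative to estradiol = 100%; mean of at least two experiments.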"}, "[2]": {"biological_target": "Estrogen receptor beta (Homo sapiens) (UniProt Q92731)", "sequence (Q92731 whole entry)": "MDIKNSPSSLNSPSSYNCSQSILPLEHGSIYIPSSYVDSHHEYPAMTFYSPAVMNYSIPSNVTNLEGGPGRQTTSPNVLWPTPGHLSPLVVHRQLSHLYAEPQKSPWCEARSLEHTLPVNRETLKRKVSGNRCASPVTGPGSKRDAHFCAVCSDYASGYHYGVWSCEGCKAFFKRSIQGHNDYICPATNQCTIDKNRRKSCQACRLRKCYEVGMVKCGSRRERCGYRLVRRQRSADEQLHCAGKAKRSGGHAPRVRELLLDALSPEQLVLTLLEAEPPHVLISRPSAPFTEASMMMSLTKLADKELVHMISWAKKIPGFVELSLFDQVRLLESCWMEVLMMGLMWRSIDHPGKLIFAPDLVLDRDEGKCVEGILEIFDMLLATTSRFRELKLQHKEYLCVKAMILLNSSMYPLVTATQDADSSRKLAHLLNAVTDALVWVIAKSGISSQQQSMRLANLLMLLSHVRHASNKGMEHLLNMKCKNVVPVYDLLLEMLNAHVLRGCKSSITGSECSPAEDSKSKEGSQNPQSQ", "assay": "Relative binding affinity for estrogen receptor 2 (ER-beta)", "in_short": "(§1)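 Incubated 3 h at 0°C with 2×10⁻⁹ M [3H]-estradiol plus nine competitor levels. Protamine sulfate separation, logit analysis of 50% displacement. RBA vs estradiol (100%); mean of at least two experiments.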"}, "[3]": {"assay": "Relative binding affinity for purified estrogen receptor 1 (ER-alpha)", "in_short": "as §1"}, "[4]": {"assay": "Partition coefficient (logP)", "type": "physicochemical", "conditions": "octanol/water", "in_short": "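Reversed-phase HPLC on a C-8 column. Capacity factors k' extrapolated to 100% aqueous component to give k'w; logPo/w = 0.13418 + 0.98452 log k'w.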"}}, "data": [{"molecule": "CCC(=C(c1ccc(O)cc1)c1ccc(O)cc1)c1ccccc1", "values": [{"measurement": "RBA", "setting": "[1]", "value": 6.8, "unit": "%"}, {"measurement": "RBA", "setting": "[2]", "value": 101, "unit": "%"}, {"measurement": "RBA", "setting": "[3]", "value": 47.5, "unit": "%"}, {"measurement": "logP", "setting": "[4]", "value": 4.4}]}]}
